Assay results of several laboratories.
Read-out: metabolic stability
Host: human

CONC(=O)[C@H]1[C@@H](O)[C@@]2(O)c3c(OC)cc(OC)cc3O[C@@]2(c2ccc(OC)cc2)[C@@H]1c1ccccc1 — half-life (liver microsomes): 120 min
CC(C)C[C@H](NC(=O)[C@H](Cc1ccccc1)NC(=O)[C@H](Cc1ccccc1)NC(=O)Cc1ccc(-c2ccccc2)cc1)C(=O)N[C@@H](CCCCN)C(=O)N[C@@H](CCCNC(=N)N)C(=O)N[C@H](C(=O)N[C@@H](Cc1c[nH]c2ccccc12)C(=O)N[C@@H](CCCCN)C(=O)N[C@@H](CCCNC(=N)N)C(=O)O)C(C)C — half-life (liver microsomes; 1 µM): 22.8 min
C[C@]12CC[C@H]3[C@@H](CC=C4CC(O)CC[C@@]43CO)[C@@H]1CCC2O (stereo partly drawn) — half-life (liver microsomes): 73.6 min
CC[C@H](C)[C@H](NC(=O)[C@H](CC(=O)O)NC(=O)[C@H](CS)NC(=O)[C@H](CCCCN)NC(=O)[C@H](CS)NC(=O)[C@H](CCSC)NC(=O)[C@@H]1CCCN1C(=O)[C@H](CCC(N)=O)NC(=O)[C@@H]1CCCN1C(=O)[C@H](CCCNC(=N)N)NC(=O)[C@H](CCCNC(=N)N)NC(=O)[C@H](CCCNC(=N)N)NC(=O)[C@H](CCCNC(=N)N)NC(=O)[C@H](CCC(N)=O)NC(=O)[C@H](CCCNC(=N)N)NC(=O)[C@H](CCCNC(=N)N)NC(=O)[C@H](CCCCN)NC(=O)[C@H](CCCCN)NC(=O)[C@H](CCCNC(=N)N)NC(=O)CN)C(=O)N[C@@H](CC(C)C)C(=O)N[C@@H](CCCCN)C(=O)N[C@@H](C)C(=O)O — half-life (liver microsomes; 1 µM): 6 min
C[C@]12CC[C@H]3[C@@H](CCC4=CC(=O)CC[C@@]43C)[C@@H]1CC[C@@H]2O — half-life (liver microsomes; 10 µM, pH 7.4): 19.3 min
CNC(C)Cc1ccc2nonc2c1 (stereo not drawn) — half-life (liver microsomes; 0.5 µM): > 150 min
COc1ccc([C@@]23Oc4cc(OC)cc(OC)c4[C@@]24N=C(C2CC2)N[C@@]4(O)[C@H](C(=O)N(C)OC)[C@H]3c2ccccc2)cc1 — half-life (liver microsomes; 1 µM, pH 7.4): 18.3 min
CNC(C)Cc1ccc2nsnc2c1 (stereo not drawn) — half-life (liver microsomes; 0.5 µM): 53 min
C[C@]12CC[C@H]3[C@@H](CCC4=CC(=O)CC[C@@]43C)[C@@H]1CC[C@@H]2O — half-life (hepatocytes; 1 µM): 6.51 min
